Test results published in ChEMBL document CHEMBL1926509, “Discovery of pyrazolo[1,5-a]pyridines as p110α-selective PI3 kinase inhibitors” (Bioorg Med Chem, 2012).

Columns and labels:
Mus musculus [1] = assay: Toxicity in human HCT116 cells xenografted Rag1 knockout mouse assessed as mortality at 20 mg/kg, ip qd for 14 days; format: organism-based, HCT-116; set-up: dose 20 mg/kg, route intraperitoneal; details: in vivo, 336 h
Method in brief: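 Age-matched specific pathogen-free female Rag1-/- mice bearing subcutaneous HCT-116 tumours (5 × 10⁶ cells inoculated in PBS), n = 7 per group. Drug given ip at 20 mg/kg once daily for 14 days in 7.5% DMSO/42.5% PEG-400/20% 2-hydroxypropyl-β-cyclodextrin/30% water; controls received vehicle alone. Bodyweight recorded daily; mice culled when weight loss exceeded 20% of starting weight.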

HCT-116 = assay: Antitumor activity against human HCT116 cells xenografted in Rag1 knockout mouse assessed as tumor growth inhibition at 20 mg/kg, ip qd for 14 days relative to untreated control; format: functional; details: HCT-116, ip, 336 h, route intraperitoneal, read-out: GI
Method in brief: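 Female specific-pathogen-free Rag1−/− mice, age-matched, inoculated subcutaneously with 5×10⁶ HCT-116 cells in PBS. Dosed ip at 20 mg/kg q.d. for 14 days in 7.5% DMSO/42.5% PEG-400/20% hydroxypropyl-β-cyclodextrin/30% water; controls received vehicle only; n = 7 per group. Tumour volume measured three times weekly; 1-way ANOVA with Holm-Sidak comparison at study end.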

Mus musculus [2] = assay: Toxicity in human HCT116 cells xenografted Rag1 knockout mouse assessed as body weight loss at 20 mg/kg, ip qd measured up to day 10; format: organism-based, HCT-116; set-up: dose 20 mg/kg, route intraperitoneal; details: in vivo
Method in brief: (§1)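 Female specific-pathogen-free Rag1−/− mice carrying subcutaneous HCT-116 tumours, given 20 mg/kg ip daily for 14 days in a DMSO/PEG-400/hydroxypropyl-β-cyclodextrin/water vehicle; controls received vehicle; n = 7 per group. Bodyweight recorded daily; mice culled if loss exceeded 20% of starting weight.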

Mus musculus [3] = assay: Toxicity in human HCT116 cells xenografted Rag1 knockout mouse assessed as body weight loss at 20 mg/kg, ip qd measured after 10 days relative to untreated control; format: organism-based, HCT-116; set-up: dose 20 mg/kg, route intraperitoneal; details: in vivo, 240 h; method in brief: as §1

With Cc1ccc([N+](=O)[O-])cc1S(=O)(=O)N(C)/N=C/c1cnc2ccc(Br)cn12 the Activity (Mus musculus [1]) was “Non-toxic”, the inhibition in vivo at 20 mg/kg (HCT-116) was 23.2% and the Activity (Mus musculus [2]) was “Non-toxic”. For the same molecule, the Activity (Mus musculus [3]) was 15%.
